Peptide text beside a SMILES is read from it.
Tests used:
[1] = Selectivity for mu opioid receptor over delta opioid receptor in rat brain membranes; type: cell membranes
[2] = test system: Mus musculus; experiment: Antinociceptive activity in mouse assessed as rearing latency at 10 ug, icv by hot plate test; type: functional
Summary of the method: (§1)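 Mice, single intracerebroventricular peptide injection; hot plate latencies recorded for rearing, paw licking and jumping. Control latencies (t0) taken after saline, test latencies (t1) after peptide. Expressed as %MPE = (t1 − t0)/(t2 − t0) × 100, with a cutoff time (t2) of 240 s.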

[3] = target: T1, Mu-type opioid receptor (Rattus norvegicus, UniProt P33535); experiment: Displacement of [3H]DAMGO from mu opioid receptor in rat brain membranes; type: cell membranes
T1 sequence (P33535 whole entry): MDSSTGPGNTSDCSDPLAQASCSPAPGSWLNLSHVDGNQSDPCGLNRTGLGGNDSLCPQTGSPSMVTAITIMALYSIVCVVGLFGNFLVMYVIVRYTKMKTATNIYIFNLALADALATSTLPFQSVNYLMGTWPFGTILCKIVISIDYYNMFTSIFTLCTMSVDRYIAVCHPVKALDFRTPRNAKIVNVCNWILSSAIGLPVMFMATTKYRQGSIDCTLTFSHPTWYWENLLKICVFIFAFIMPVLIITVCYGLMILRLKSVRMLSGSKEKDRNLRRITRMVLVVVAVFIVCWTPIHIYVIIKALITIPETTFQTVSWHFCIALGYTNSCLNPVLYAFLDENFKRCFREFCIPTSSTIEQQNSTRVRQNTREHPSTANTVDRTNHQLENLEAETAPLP

[4] = test system: Mus musculus; experiment: Antinociceptive activity in mouse assessed as paw licking latency at 10 ug, icv by hot plate test; type: functional; summary of the method: as §1
[5] = test system: Mus musculus; experiment: Antinociceptive activity in mouse assessed as paw licking latency at 10 ug, icv in presence of endomorphin-2 by hot plate test; type: functional
Summary of the method: (§2)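 Mouse hot plate test with intracerebroventricular co-injection of endomorphin-2 (3 ug/animal) plus antagonist: naloxone at 5 ug/animal, or analog at 10 ug/animal. Rearing, paw-licking and jumping latencies were measured against saline controls and converted to %MPE = (t1 − t0)/(t2 − t0) × 100, with a 240 s cutoff.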

[6] = test system: Mus musculus; experiment: Antinociceptive activity in mouse assessed as rearing latency at 10 ug, icv in presence of endomorphin-2 by hot plate test; type: functional; summary of the method: as §2
[7] = target: Delta-type opioid receptor (Homo sapiens, UniProt P41143); experiment: Antagonist activity at delta opioid receptor expressed in CHO cells assessed as release of intracellular calcium ions by aequorin luminescence-based calcium assay; type: functional, cell-based
Delta-type opioid receptor (Homo sapiens, UniProt P41143), sequence (P41143 whole entry): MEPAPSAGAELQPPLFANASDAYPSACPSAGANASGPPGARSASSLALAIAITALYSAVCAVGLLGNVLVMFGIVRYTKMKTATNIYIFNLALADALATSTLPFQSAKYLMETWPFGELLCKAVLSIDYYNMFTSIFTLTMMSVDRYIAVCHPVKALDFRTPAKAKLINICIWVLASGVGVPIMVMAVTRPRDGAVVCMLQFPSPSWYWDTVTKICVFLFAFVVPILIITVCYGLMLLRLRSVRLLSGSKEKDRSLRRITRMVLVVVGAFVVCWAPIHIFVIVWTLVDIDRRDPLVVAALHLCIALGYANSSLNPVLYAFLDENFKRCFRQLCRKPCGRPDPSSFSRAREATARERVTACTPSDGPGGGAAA

[8] = test system: Mus musculus; experiment: Antinociceptive activity in mouse assessed as jumping latency at 10 ug, icv in presence of endomorphin-2 by hot plate test; type: functional; summary of the method: as §2
[9] = test system: Mus musculus; experiment: Antinociceptive activity in mouse assessed as jumping latency at 10 ug, icv by hot plate test; type: functional; summary of the method: as §1
[10] = target: Delta-type opioid receptor (Rattus norvegicus, UniProt P33533); experiment: Displacement of [3H]naltrindole from delta opioid receptor in rat brain membranes; type: cell membranes
Delta-type opioid receptor (Rattus norvegicus, UniProt P33533), sequence (P33533 whole entry): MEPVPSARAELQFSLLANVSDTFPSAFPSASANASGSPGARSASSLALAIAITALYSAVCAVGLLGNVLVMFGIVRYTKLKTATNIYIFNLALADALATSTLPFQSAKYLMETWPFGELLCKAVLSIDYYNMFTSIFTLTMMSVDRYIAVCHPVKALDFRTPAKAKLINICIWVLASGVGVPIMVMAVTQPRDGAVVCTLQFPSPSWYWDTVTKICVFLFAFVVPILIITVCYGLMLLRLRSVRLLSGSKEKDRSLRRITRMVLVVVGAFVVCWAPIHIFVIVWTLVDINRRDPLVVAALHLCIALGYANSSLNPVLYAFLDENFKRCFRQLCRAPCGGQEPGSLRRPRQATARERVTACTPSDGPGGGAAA

[11] = target: T1, Mu-type opioid receptor; experiment: Displacement of [3H]naloxone from mu opioid receptor in rat brain membranes; type: cell membranes
[12] = test system: Mus musculus; experiment: Antinociceptive activity in mouse assessed as rearing latency at 5 ug, icv in presence of endomorphin-2 by hot plate test; type: functional; summary of the method: as §2
[13] = test system: Mus musculus; experiment: Antinociceptive activity in mouse assessed as jumping latency at 5 ug, icv in presence of endomorphin-2 by hot plate test; type: functional; summary of the method: as §2
[14] = test system: Mus musculus; experiment: Antinociceptive activity in mouse assessed as paw licking latency at 5 ug, icv in presence of endomorphin-2 by hot plate test; type: functional; summary of the method: as §2

| SMILES | IC50 [1] [nM] | MPE [2] [%] | IC50 [3] [nM] | MPE [4] [%] | MPE [5] [%] | MPE [6] [%] | EC50 [7] [nM] | MPE [8] [%] | MPE [9] [%] | IC50 [10] [nM] | IC50 [11] [nM] | MPE [12] [%] | MPE [13] [%] | MPE [14] [%] |
| --- | --- | --- | --- | --- | --- | --- | --- | --- | --- | --- | --- | --- | --- | --- |
| Cc1cc(O)cc(C)c1C[C@H](N)C(=O)N(C)CC(=O)N[C@@H](Cc1ccccc1)C(=O)N[C@H](Cc1ccc2ccccc2c1)C(N)=O (HELM PEPTIDE1{[Cc1cc(O)cc(C)c1C[C@H](N)C(=O)[*:2]].[Sar].F.[O=C([C@@H](Cc1ccc2ccccc2c1)N[*:1])[*:2]].[am]}$$$$V2.0) | > 10000 | 0.09 | 0.01 | 0.04 | 1.89 | 3.63 | > 1000 | 11.5 | 1.42 | > 10000 |  |  |  |  |
| CN(CC(=O)N[C@@H](Cc1ccccc1)C(=O)N[C@H](Cc1ccc2ccccc2c1)C(N)=O)C(=O)[C@@H](N)Cc1ccc(O)cc1 | > 6.41 |  | 1560 |  |  |  | > 1000 |  |  | > 10000 |  |  |  |  |
| Cc1cc(O)cc(C)c1C[C@H](N)C(=O)N1CCC[C@H]1C(=O)N[C@@H](Cc1ccccc1)C(=O)N[C@H](Cc1ccc2ccccc2c1)C(N)=O (HELM PEPTIDE1{[Cc1cc(O)cc(C)c1C[C@H](N)C(=O)[*:2]].P.F.[O=C([C@@H](Cc1ccc2ccccc2c1)N[*:1])[*:2]].[am]}$$$$V2.0) | 5.09 | 0.18 | 1.52 | 0.09 | 0.26 | 0.13 |  | 2.26 |  |  |  |  |  |  |
| NC(=O)[C@@H](Cc1ccc2ccccc2c1)NC(=O)[C@H](Cc1ccccc1)NC(=O)[C@@H]1CCCN1C(=O)[C@@H](N)Cc1ccc(O)cc1 (HELM PEPTIDE1{Y.P.F.[O=C([C@@H](Cc1ccc2ccccc2c1)N[*:1])[*:2]].[am]}$$$$V2.0) |  |  |  |  | 2.94 | 5.26 |  | 17.9 |  |  | 19.5 |  |  |  |
| C=CCN1CC[C@]23c4c5ccc(O)c4O[C@H]2C(=O)CC[C@@]3(O)[C@H]1C5 [NALOXONE] |  |  |  |  |  |  |  |  |  |  |  | 0.22 | 2.19 | 0.34 |
